# According to ChEMBL document CHEMBL1123586, “3-[(2-ethoxyphenoxy)methyl]piperidine derivatives. Synthesis and antidepressant activity” (J Med Chem, 1987):
# Legend:
# Mus musculus [1] = assay: Pentylenetetrazole antagonistic activity on peroral administration in mice; Value ranges from (24.5-41.4); assay type: functional
# Sus scrofa [2] = species on record: Sus scrofa; assay: Tested for in vitro reuptake inhibition of [3H]norepinephrine in pig occipital synaptosomes.; assay type: functional; details: Brain
# In short: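 [3H]NE (15 nM) uptake into occipital cortex synaptosomes from slaughterhouse pig brain, measured with the compound present. Nonspecific transport is defined with desipramine and also by incubation at 0–4 °C without drug. IC50 for specific uptake from log-probit analysis, four concentrations, each in triplicate.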
# Mus musculus [3] = assay: Antidepressant activity was assessed from the ability to antagonize reserpine-induced palpebral ptosis on peroral administration in mice; Value ranges from (1.3-3.4).; assay type: functional
# Sus scrofa [4] = species on record: Sus scrofa; assay: Tested for in vitro reuptake inhibition of [3H]-5-hydroxy tryptamine in pig frontal synaptosomes.; assay type: functional; details: Brain
# In short: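 Synaptosomes from frontal cortex of slaughterhouse pig brain take up [3H]-5-HT (4 nM) with the compound present. Nonspecific uptake is defined with chlorimipramine and also by incubating at 0–4 °C without drug. IC50 for specific uptake by log-probit analysis, four concentrations, each in triplicate.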
# Mus musculus [5] = assay: Compound dose that causes lethality (acute toxicity) was determined by administering perorally in mice.; assay type: organism-based; details: in vivo, po
# Sus scrofa [6] = species on record: Sus scrofa; assay: Tested for in vitro reuptake inhibition of [3H]dopamine in pig striatal synaptosomes.; assay type: functional; details: Brain
# In short: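 Pig corpus striatum synaptosomes (slaughterhouse brains) take up [3H]DA (2 nM) with the compound present. Nonspecific transport is defined with benztropine and also by incubation at 0–4 °C without drug. IC50 for specific uptake by log-probit analysis over four concentrations, each in triplicate.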
# Mus musculus [7] = assay: Amphetamine antagonistic activity on peroral administration in mice; Value ranges from (29.4-65.9); assay type: functional
# Mus musculus [8] = assay: Antidepressant activity was assessed from the ability to antagonize reserpine-induced palpebral ptosis on peroral administration in mice.;Value ranges from (0.9-3.1).; assay type: functional
# Mus musculus [9] = assay: Amphetamine antagonistic activity on peroral administration in mice.;value ranges from (5.1-5.9); assay type: functional
# Mus musculus [10] = assay: Pentylenetetrazole antagonistic activity on peroral administration in mice; inactive at this dose.; assay type: functional
# Mus musculus [11] = assay: Antidepressant activity was assessed from the ability to antagonize reserpine-induced hypothermia on peroral administration in mice;value ranges from (13.5-19.1); assay type: functional
# Mus musculus [12] = assay: Amphetamine antagonistic activity on peroral administration in mice; inactive at this dose.; assay type: functional
# Mus musculus [13] = assay: Antidepressant activity was assessed from the ability to antagonize reserpine-induced hypothermia on peroral administration in mice;inactive at this dose..; assay type: functional
# Mus musculus [14] = assay: Pentylenetetrazole antagonistic activity on peroral administration in mice; inactive at this dose..; assay type: functional
# Mus musculus [15] = assay: Antidepressant activity was assessed from the ability to antagonize reserpine-induced palpebral ptosis on peroral administration in; inactive at this dose.; assay type: functional
# Mus musculus [16] = assay: Antidepressant activity was assessed from the ability to antagonize reserpine-induced hypothermia on peroral administration in mice;value ranges from (11.1-31.); assay type: functional
# Mus musculus [17] = assay: Amphetamine antagonistic activity on peroral administration in mice; value ranges from (7.4-19.7.); assay type: functional
# Mus musculus [18] = assay: Antidepressant activity was assessed from the ability to antagonize reserpine-induced palpebral ptosis on peroral administration in mice;value ranges from (2.7-5.4.); assay type: functional
compound,measurement,setting,value
CNCCCN1c2ccccc2CCc2ccccc21 [DESIPRAMINE],ED,Mus musculus [1],33.1 mg/kg
same,IC50,Sus scrofa [2],0.0032 µM
same,ED,Mus musculus [3],1.8 mg/kg
same,IC50,Sus scrofa [4],0.42 µM
same,LD,Mus musculus [5],300 mg/kg
same,IC50,Sus scrofa [6],6.1 µM
same,ED,Mus musculus [7],40.3 mg/kg
CCOc1ccccc1OCC1(O)CCCNC1 (stereo not given),IC50,Sus scrofa [2],0.66 µM
same,ED,Mus musculus [8],1.5 mg/kg
same,ED,Mus musculus [9],5.5 mg/kg
same,IC50,Sus scrofa [4],65 µM
same,ED,Mus musculus [10],> 50 mg/kg
same,LD,Mus musculus [5],150 mg/kg
same,IC50,Sus scrofa [6],20 µM
same,ED,Mus musculus [11],15.2 mg/kg
CCOc1ccccc1OCC1(OC)CCCNC1 (stereo not given),IC50,Sus scrofa [2],1.3 µM
same,IC50,Sus scrofa [4],110 µM
same,ED,Mus musculus [12],> 50 mg/kg
same,LD,Mus musculus [5],200 mg/kg
same,ED,Mus musculus [13],> 25 mg/kg
same,ED,Mus musculus [14],> 50 mg/kg
same,IC50,Sus scrofa [6],68 µM
same,ED,Mus musculus [15],> 25 mg/kg
CCOc1ccccc1OCC1CCCNC1 (stereo not given),ED,Mus musculus [16],17 mg/kg
same,IC50,Sus scrofa [2],0.97 µM
same,IC50,Sus scrofa [4],95 µM
same,ED,Mus musculus [10],> 50 mg/kg
same,LD,Mus musculus [5],300 mg/kg
same,ED,Mus musculus [17],9.4 mg/kg
same,IC50,Sus scrofa [6],62 µM
same,ED,Mus musculus [18],3.7 mg/kg
CCOc1ccccc1OCC1CNCCO1 (stereo not given) [VILOXAZINE],IC50,Sus scrofa [2],0.22 µM
same,IC50,Sus scrofa [4],20 µM
same,LD,Mus musculus [5],600 mg/kg
same,IC50,Sus scrofa [6],38 µM
